Test results from ChEMBL document CHEMBL5356941, “Synthesis, activity and metabolic stability of propan-2-one substituted tetrazolylalkanoic acids as dual inhibitors of cytosolic phospholipase A2α and fatty acid amide hydrolase” (RSC Med Chem, 2023).
pIC50: −log10 of the molar value. ≈ marks a conversion by molar mass, not a printed value.

Assays:
[1] = Lipophilicity, logP of compound by RP-HPLC analysis; assay type: physicochemical
[2] = target: T1, Fatty-acid amide hydrolase 1 (Rattus norvegicus, UniProt P97612); assay: Inhibition of rat brain microsome FAAH using N-(2-hydroxyethyl)-4-pyren-1-ylbutanamide as substrate incubated for 60 mins by RP-HPLC analysis; assay type: microsomes
T1 sequence (P97612 whole entry): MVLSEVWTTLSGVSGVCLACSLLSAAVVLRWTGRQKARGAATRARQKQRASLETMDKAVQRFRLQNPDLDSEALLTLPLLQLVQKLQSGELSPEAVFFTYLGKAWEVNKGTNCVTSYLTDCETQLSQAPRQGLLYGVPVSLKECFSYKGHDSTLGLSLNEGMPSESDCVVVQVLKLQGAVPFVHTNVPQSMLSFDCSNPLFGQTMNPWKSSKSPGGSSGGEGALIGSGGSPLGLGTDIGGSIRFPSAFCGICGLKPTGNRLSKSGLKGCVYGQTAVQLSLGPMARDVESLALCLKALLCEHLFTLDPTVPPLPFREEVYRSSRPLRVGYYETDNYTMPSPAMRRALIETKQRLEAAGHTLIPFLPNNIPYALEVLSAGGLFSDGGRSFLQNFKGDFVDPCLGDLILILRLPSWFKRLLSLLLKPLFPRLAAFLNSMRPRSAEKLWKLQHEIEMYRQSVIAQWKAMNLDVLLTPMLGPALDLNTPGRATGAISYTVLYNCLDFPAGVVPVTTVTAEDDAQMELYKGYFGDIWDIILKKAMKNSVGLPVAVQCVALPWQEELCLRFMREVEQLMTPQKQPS

[3] = Inhibition of porcine platelets cPLA2 alpha using 1-stearoyl-2-arachidonoyl-sn-glycero-3-phosphocholine as substrate incubated for 60 mins by RP-HPLC analysis; design: species or system Sus scrofa
Outline: (§1)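 Stopped with acetonitrile/methanol/0.1 M EDTA containing internal standard and NDGA; released arachidonic acid measured by RP-HPLC, UV 200 nm, after online SPE, with vs without compound. IC50s are means of at least two independent determinations.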

[4] = Metabolic stability in rat liver S9 fraction assessed as parent compound remaining at 20 uM after 30 mins in presence of NADPH by RP-HPLC analysis; assay type: ADME, subcellular; conditions: read-out: Stability
Outline: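 Compounds (final 20 μM) incubated aerobically with rat liver S9 fraction with or without NADPH (final 1 mM); stopped after 30 min. Percent parent remaining measured by reversed-phase HPLC with UV or MS detection; means of independent duplicates.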

[5] = Aqueous solubility of the compound in PBS at pH 7.4 incubated for 20 hrs by RP-HPLC analysis; assay type: physicochemical; conditions: buffer, pH 7.4, 20 h
Outline: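 Thermodynamic solubility: 1 mg test compound in 2 mL PBS (0.01 M, pH 7.4), bath-sonicated 10 min, shaken 20 h at room temperature, centrifuged; acetonitrile added to an aliquot of clear supernatant and dissolved compound quantified by reversed-phase HPLC with UV at 240 nm.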

[6] = target: T2, Cytosolic phospholipase A2 (Homo sapiens, UniProt P47712); assay: Inhibition of cPLA2 alpha (unknown origin)
T2 sequence (P47712 whole entry): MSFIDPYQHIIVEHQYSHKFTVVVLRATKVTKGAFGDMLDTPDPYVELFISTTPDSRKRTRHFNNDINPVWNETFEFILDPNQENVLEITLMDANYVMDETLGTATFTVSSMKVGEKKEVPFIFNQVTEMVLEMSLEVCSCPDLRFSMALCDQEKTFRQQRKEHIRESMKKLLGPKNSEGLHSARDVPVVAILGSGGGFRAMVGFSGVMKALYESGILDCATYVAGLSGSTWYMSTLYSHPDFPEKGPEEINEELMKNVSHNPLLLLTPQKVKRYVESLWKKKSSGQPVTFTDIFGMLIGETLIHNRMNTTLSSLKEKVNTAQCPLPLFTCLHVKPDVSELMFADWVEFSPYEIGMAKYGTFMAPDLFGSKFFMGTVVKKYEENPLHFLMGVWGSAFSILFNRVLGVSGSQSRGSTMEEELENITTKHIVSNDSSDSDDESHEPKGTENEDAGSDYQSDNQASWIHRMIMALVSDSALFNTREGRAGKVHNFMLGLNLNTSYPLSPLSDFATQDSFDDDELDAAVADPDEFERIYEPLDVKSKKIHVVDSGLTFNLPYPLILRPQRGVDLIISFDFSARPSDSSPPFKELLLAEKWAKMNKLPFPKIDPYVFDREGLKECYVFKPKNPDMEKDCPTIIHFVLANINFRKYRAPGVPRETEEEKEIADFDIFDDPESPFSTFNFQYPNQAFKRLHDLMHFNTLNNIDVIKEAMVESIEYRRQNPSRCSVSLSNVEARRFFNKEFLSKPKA
Outline: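 Stopped with acetonitrile/methanol/0.1 M EDTA containing internal standard and NDGA. Released arachidonic acid quantified by reversed-phase HPLC, UV 200 nm, after online SPE; IC50 as mean of ≥2 independent determinations.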

[7] = system: Platelet; assay: Inhibition of porcine platelets cPLA2 alpha at 10 uM using 1-stearoyl-2-arachidonoyl-sn-glycero-3-phosphocholine as substrate incubated for 60 mins by RP-HPLC analysis relative to control; assay type: cell-based; conditions: Sus scrofa; outline: as §1
[8] = target: T3, Fatty-acid amide hydrolase 1 (Rattus norvegicus) (UniProt P97612); assay: Inhibition of rat brain microsome FAAH at 10 uM using N-(2-hydroxyethyl)-4-pyren-1-ylbutanamide as substrate incubated for 60 mins by RP-HPLC analysis relative to control; assay type: microsomes
T3 sequence (whole entry): T1 sequence (P97612 whole entry)
Outline: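 Rat brain microsomes incubated with N-(2-hydroxyethyl)-4-pyren-1-ylbutanamide (final 100 μM) in PBS containing 0.20% Triton X-100. Reaction stopped after 60 min with acetonitrile/methanol containing 6-pyren-1-ylhexanoic acid as internal standard; released 4-pyren-1-ylbutanoic acid quantified by reversed-phase HPLC with fluorescence detection, with vs without compound. IC50s are means of at least two independent determinations.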

SMILES | pIC50 [2] | pIC50 [3] | remaining at 0.5 h, 20 µM [4] | also measured
CC(Oc1ccc(Oc2ccccc2)cc1)C(=O)Cn1nnc(CCC(=O)O)n1 (stereo not drawn) | 7.36 | 6.27 | < 5% | –
CC(Oc1ccc(Oc2ccccc2)cc1)C(=O)Cn1nnnc1CCCC(=O)O (stereo not drawn) | 6.77 | 5.32 | 71% | –
COc1ccc2c(c1)c(CC(=O)O)c(C)n2C(=O)c1ccc(Cl)cc1 [INDOMETHACIN] | – | – | – | solubility [5]: 246 µg/mL (≈ 688 µM)
O=C(O)CCCc1nnnn1CC(=O)COc1ccc(Oc2ccccc2)cc1 | 6.77 | 5.48 | 36% | –
CCCCCCCCc1ccc(OCC(=O)Cn2nnc(CCC(=O)O)n2)cc1 | – | 7.72 | – | logP [1]: 5.5
O=C(O)CCc1nnnn1CC(=O)COc1ccc(Oc2ccccc2)cc1 | 5.68 | 5.52 | 52% | –
CCCCCCCCCCOc1ccc(OCC(=O)COc2ccc(C(=O)O)cc2)cc1 | – | – | – | pIC50 [6]: 8.15
O=C(O)CCc1nnn(CC(=O)C2CCc3cc(-c4ccccc4)ccc3O2)n1 (stereo not drawn) | 7.03 | < 5.00 | < 5% | inhibition [7]: 34%
CC(Oc1ccc(Oc2ccccc2)cc1)C(=O)Cn1cc(CCC(=O)O)nn1 (stereo not drawn) | 6.77 | 5.51 | 29% | –
CC(C)Cc1ccc(C(C)C(=O)O)cc1 (stereo not drawn) [IBUPROFEN] | – | – | – | logP [1]: 3.2
CC(Oc1ccc(Oc2ccccc2)cc1)C(=O)Cn1nnc(CCCC(=O)O)n1 (stereo not drawn) | 7.37 | 6.14 | < 5% | –
O=C(O)CCc1cn(CC(=O)COc2ccc(Oc3ccccc3)cc2)nn1 | 6.89 | 6.07 | < 5% | –
CCCCCCCCc1ccc(OCC(=O)Cn2ccc3cc(C(=O)O)ccc32)cc1 | – | – | – | pIC50 [6]: 7.62
O=C(O)CCCc1nnn(CC(=O)COc2ccc(Oc3ccccc3)cc2)n1 | 7.27 | 6.55 | < 5% | –
CC(Oc1ccc(Oc2ccccc2)cc1)C(=O)Cn1nnnc1CCC(=O)O (stereo not drawn) | 6.06 | < 5.00 | 86% | inhibition [7]: 39%

Now from value to molecule, other results behind:

pIC50 [2] | pIC50 [3] | remaining at 0.5 h, 20 µM [4] | SMILES | also measured
7.49 | 7.33 | – | CCCCCCOc1ccc(OCC(=O)Cn2nnc(CCC(=O)O)n2)cc1 | logP [1]: 3.7
7.64 | 7.44 | – | CCCCCCc1ccc(OCC(=O)Cn2nnc(CCC(=O)O)n2)cc1 | logP [1]: 4.2
7.27 | 6.77 | < 5% | O=C(O)CCc1nnn(CC(=O)COc2ccc(Oc3ccccc3)cc2)n1 | logP [1]: 2.2
< 5.00 | 6.74 | – | CCCCCCOc1ccc(OCC(=O)C(C)n2nnc(CCC(=O)O)n2)cc1 (stereo not drawn) | inhibition [8]: 31%
7.47 | 6.30 | – | CCCCCCOc1ccc(OC(C)C(=O)Cn2nnc(CCCC(=O)O)n2)cc1 (stereo not drawn) | –
7.57 | 6.59 | – | CCCCc1ccc(OCC(=O)Cn2nnc(CCC(=O)O)n2)cc1 | logP [1]: 3
7.49 | 7.35 | – | CC(C)CCCOc1ccc(OCC(=O)Cn2nnc(CCC(=O)O)n2)cc1 | logP [1]: 3.6
6.12 | 6.60 | – | CCCCCCOc1ccc(OCC(=O)C(C)n2nnc(CCCC(=O)O)n2)cc1 (stereo not drawn) | –
7.47 | 6.72 | – | CCCCCCOc1ccc(OC(C)C(=O)Cn2nnc(CCC(=O)O)n2)cc1 (stereo not drawn) | –
